The values that follow come from ChEMBL document CHEMBL5154924, “Discovery of In Vivo Active Sphingosine-1-phosphate Transporter (Spns2) Inhibitors” (J Med Chem, 2022).

The target of this assay is T1, Sphingosine-1-phosphate transporter SPNS2 (Mus musculus) (UniProt Q91VM4).
T1 sequence (whole entry): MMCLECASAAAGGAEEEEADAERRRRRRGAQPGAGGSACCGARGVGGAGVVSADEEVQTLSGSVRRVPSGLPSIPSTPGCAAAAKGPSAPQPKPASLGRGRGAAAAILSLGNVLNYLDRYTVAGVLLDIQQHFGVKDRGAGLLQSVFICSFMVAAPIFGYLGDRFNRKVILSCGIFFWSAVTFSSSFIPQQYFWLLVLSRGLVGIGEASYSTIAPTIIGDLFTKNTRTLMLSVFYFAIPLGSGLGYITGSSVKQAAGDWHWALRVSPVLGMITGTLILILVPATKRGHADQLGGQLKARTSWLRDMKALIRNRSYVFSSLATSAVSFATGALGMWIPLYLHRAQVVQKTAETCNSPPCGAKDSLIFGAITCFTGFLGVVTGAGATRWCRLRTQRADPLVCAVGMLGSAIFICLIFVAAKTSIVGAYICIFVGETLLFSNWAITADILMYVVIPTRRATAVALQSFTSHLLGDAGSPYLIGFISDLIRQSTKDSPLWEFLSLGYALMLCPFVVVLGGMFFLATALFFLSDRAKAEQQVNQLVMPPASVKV
The assay can be described thus: Inhibition of mouse Spns2 transfected in human HeLa cells by measuring S1P release at 2 uM by LC/MS analysis relative to control. The class given is cell-based. In short, it runs like this: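 HeLa cells stably transfected with mouse Spns2 and selected with G418, grown to near confluence. Medium replaced with RPMI 1640/0.2% fatty acid-free BSA containing 1 mM 4-deoxypyridoxine, 2 mM NaF and 0.2 mM Na₃VO₄. Compound added to duplicate wells, incubated 18–20 h. Medium S1P measured by LC-MS/MS against d₇-S1P after TCA precipitation and methanol extraction. Inhibition expressed relative to no-inhibitor control.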

`CCCCCCCCCCc1ccc(-c2noc(C[C@@H]3CCNC3)n2)cc1`: the inhibition (usually the share of the control response that was lost under treatment) is 44%.

For `CCCCCCCCCOc1ccc(-c2noc(CCCN)n2)cc1C(F)(F)F`, the inhibition stood at 24%.

The compound `CCCCCCCCCCc1ccc(-c2noc(CC(O)CN)n2)cc1` (centres undefined) showed an inhibition of 59%.

`CCCCCCCc1ccc(-c2noc(CCCN)n2)cc1`: the inhibition amounted to 52%.

Regarding `CCCCCCCCCCc1ccc(-c2noc(CC(O)CN3CCCCC3)n2)cc1` (centres undefined), the inhibition stood at 2%.

In the case of `CCCCCCCCCc1ccc(Cc2noc(CCCN)n2)cc1`, the inhibition is 34%.

For the compound `CCCCCCCCCCc1ccc(-c2csc(CCCN)n2)cc1`, the inhibition turned out to be 45%.

Turning to `CCCCCCCCCCc1ccc(-c2noc(CCCN3CCCC3)n2)cc1`, the inhibition stood at 3%.

For `CCCCCCCCCCc1ccc(-c2cn(C)c(CCCN)n2)cc1`, the inhibition was 51%.

Compound `CCCCCCCCNC(=O)c1ccc(-c2noc(CCCN)n2)cc1` showed an inhibition of 0%.

In the case of `CCCCCCCCCCc1ccc(-c2noc(CC(CN)OC(C)=O)n2)cc1` (centres undefined), the inhibition came to 0%.

Regarding `CCCCCCCCCCc1ccc(-c2noc(CCCN3CCOCC3)n2)cc1`, the inhibition stood at 2%.

With `CCCCCCCCCCc1ccc(-c2ccnn2CCCN)cc1`, the inhibition was found to be 45%.

`CCCCCCCCCCc1ccc(-c2noc(CC(O)CN(C)C)n2)cc1` (centres undefined) had an inhibition of 61%.

Compound `CCCCCCCCCCc1ccc(-c2noc(C3CNC3)n2)cc1` returned an inhibition of 65%.

`CCCCCCCCCc1ccc(-c2noc(CCCN)n2)cc1` came in with an inhibition of 61%.

`CCCCCCCCCCc1ccc(-c2noc(CCCNC)n2)cc1` had an inhibition of 45%.

Consider `CCCCCCCCCCc1ccc(-c2noc(CN3CCNCC3)n2)cc1`, for which the inhibition turned out to be 19%.

`CCCCCCCCCCc1ccc(-c2coc(CCCN)n2)cc1` showed an inhibition of 49%.

`CCCCCCCCCCc1ccc(-c2noc(CC(O)CNCC)n2)cc1` (centres undefined) showed an inhibition of 5%.

The compound `CCCCCCCCCCCc1ccc(-c2noc(CCCN)n2)cc1` had an inhibition of 49%.

Compound `CCCCCCCCCCc1ccc(-c2cnn(CCCN)c2)cc1` returned an inhibition of 50%.

As for `CCCCCCCCCCc1ccc(-c2noc([C@@H]3CCNC3)n2)cc1`, the inhibition was 62%.

`CCCCCCCCCCc1ccc(-c2noc(CC[C@@H](N)C(=O)O)n2)cc1`: the inhibition came out at 5%.

Turning to `CCCCCCCCCCc1ccc(-c2noc([C@@H](N)CCN)n2)cc1`, the inhibition came to 14%.

In turn, `CCCCCCCCCCc1ccc(-c2noc([C@@H](N)CCCCN)n2)cc1` had an inhibition of 43%.

With `CCCCCCCCCCc1ccc(-c2noc(CCN)n2)cc1`, the inhibition was 59%.

`CCCCCCCCCCc1cccc(-c2noc(CCCN)n2)c1` showed an inhibition of 26%.

Consider `CCCCCCCCCCc1ccc(-c2noc(C[C@H](C)N)n2)cc1`, for which the inhibition was 44%.

As to `CCCCCCCC(=O)NCc1ccc(-c2noc(CCCN)n2)cc1`, the inhibition is 11%.

On to `CCCCCCCCc1ccc(-c2noc(CCCN)n2)cc1`, for which the inhibition is 70%.

`CCCCCCCCCCc1ccc(-c2noc([C@@H]3CC[C@H](N)C3)n2)cc1` displayed an inhibition of 38%.

`CCCCCCCCCCc1ccc(-c2noc(CN)n2)cc1` yielded an inhibition of 62%.

Turning to `CCCCCCCCC(=O)Nc1ccc(-c2noc(CCCN)n2)cc1`, the inhibition was determined as 35%.

In turn, `CCCCCCCCCCc1ccc(-c2noc(CC(O)CN3CCOCC3)n2)cc1` (centres undefined) returned an inhibition of 0%.

For `CCCCCCCCCCc1ccc(-c2noc(CCCN(C)C)n2)cc1`, the inhibition came to 8%.

In the case of `CCCCCCCCCCc1ccc(-c2nnc(CCCN)o2)cc1`, the inhibition worked out at 59%.

`CCCCCCCCCCc1ccc(-c2noc([C@H](N)CCCCN)n2)cc1` yielded an inhibition of 50%.

As for `CCCCCCCCCCc1ccc(-c2noc(C3CCNCC3)n2)cc1`, the inhibition worked out at 66%.

As for `CCCCCCCCCCc1ccc(-c2ccn(CCCN)n2)cc1`, the inhibition was found to be 44%.

With `CCCCCCCCc1ccc(CCc2noc(CCCN)n2)cc1`, the inhibition is 40%.

The compound `CCCCCCCCCCc1ccc(-c2noc(C(Cl)CCN)n2)cc1` (centres undefined) had an inhibition of 5%.

`CCCCCCCCCCc1ccc(-c2noc(-c3cccc(CN)c3)n2)cc1`: the inhibition stood at 2%.

The compound `CCCCCCCCCCc1ccc(-c2noc(CC(O)CN3CCCC3)n2)cc1` (centres undefined) showed an inhibition of 21%.

The compound `CCCCCCCCCOc1ccc(-c2noc(CCCN)n2)cc1` displayed an inhibition of 49%.

As to `CCCCCCCCCOc1ccc(-c2noc(CCCN)n2)cc1F`, the inhibition stood at 50%.

Compound `CCCCCCCCCCc1ccc(-c2noc([C@@H](N)CCCN)n2)cc1` had an inhibition of 40%.

For the compound `CCCCCCCCCCc1ccc(-c2noc([C@H]3CCC[C@@H](N)C3)n2)cc1`, the inhibition came out at 29%.

Compound `CCCCCCCCCCc1ccc(-c2noc([C@H]3CCNC3)n2)cc1` displayed an inhibition of 26%.

As for `CCCCCCCCCCc1ccc(-c2noc(CCCN3CCCCC3)n2)cc1`, the inhibition came out at 0%.

As for `CCCCCCCOc1ccc2cc(-c3noc(CCCN)n3)ccc2c1`, the inhibition worked out at 8%.

In turn, `CCCCCCCCCCc1ccc(-c2noc(CCCCN)n2)cc1` came in with an inhibition of 55%.

Regarding `CCCCCCCCCCc1ccc(-c2noc([C@H](CCCCN)NC(C)=O)n2)cc1`, the inhibition was found to be 40%.

For `CCCCCCCCCCc1ccc(-c2noc(CC3CNC3)n2)cc1`, the inhibition was 63%.

In turn, `CCCCCCCCCCc1ccc(-c2noc([C@@H]3CCC[C@@H](N)C3)n2)cc1` showed an inhibition of 13%.

Compound `CCCCCCCCCCc1ccc(-c2noc([C@H]3CCCN3)n2)cc1` displayed an inhibition of 12%.

As for `CCCCCCCCCCc1ccc(-c2noc([C@@H]3CCCN3)n2)cc1`, the inhibition is 21%.

For `CCCCCCCCCCc1ccc(-c2c[nH]c(CCCN)n2)cc1`, the inhibition came to 63%.

The compound `CCCCCCc1ccc(-c2noc(CCCN)n2)cc1` gave an inhibition of 55%.
